High-throughput results as filed in PubChem BioAssay.
Rows were chosen to be rich in hits. Some 3.4% of all compounds tested hit in one or more screens of this group.
ERAP1 inh: inhibitors of human ERAP1 aminopeptidase; recombinant ERAP1, Leu-AMC fluorescence, 60 min; inhibition, % at 10.7 µM; 340,000 tested, 0.15% active; AID 652197;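 active means mean replicate inhibition of at least 30%, or all replicates individually reaching that 30% level; inactive means mean below 30% and not every replicate reaching it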;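 further: 0% = neutral control wells and 100% = L-leucinethiol positive control wells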
S100A4 inh HTS: S100A4-myosin IIA interaction inhibition | P26447 | S100A4/TAMRA-MyoIIA peptide fluorescence polarization | inhibition, % at 10.7 µM | 360,000 tested, 0.14% active | AID 652163;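 active means mean inhibition of at least 70% across replicates, with every replicate also reaching that level; inconclusive means mean inhibition reaches 70% but some replicates fall short; inactive means mean inhibition below 70%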
Target sequence (P26447 whole entry, looked up): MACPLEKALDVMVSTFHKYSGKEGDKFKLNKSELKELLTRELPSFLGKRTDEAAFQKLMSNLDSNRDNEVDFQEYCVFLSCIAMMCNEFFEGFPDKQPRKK
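Test system – S100A4 monomer (human) · Compound – single-point compound testing · Schedule – 5 min incubation before reading · Probe or stimulus – TAMRA-labelled myosin IIA heavy-chain peptide probe, 5 nM · Benchmarks – neutral control DMSO, positive control TFP · Medium – Calcium-containing HEPES buffer, pH 7.2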
Ecoli rRNA inh: selective bacterial rRNA inhibition in E. coli; E. coli WT GFP vs humanized-ribosome RFP mutants, fluorescence, 24 h; stronger effect = lower value; DMSO median 0, no signal -100; GFP signal change (wild-type ribosome), % (test concentration not listed); 350,000 tested, 1.6% active;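 active means significant combined selectivity score with lowered wild-type GFP, culture density cut under 30%, mutant RFP and density less affected; inactive means any of these conditions unmet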
SIRT5 inh: blocks human SIRT5 desuccinylation of peptide | Q9NXA8 | Purified SirT5, succinyl-peptide AMC, trypsin-coupled fluorescence | inhibition, % at 15 µM | 330,000 tested, 1.1% active | AID 652115; in the data active means inhibition above about 15%; inconclusive means no clear call, values can overlap the other calls
Target sequence (Q9NXA8 whole entry, looked up): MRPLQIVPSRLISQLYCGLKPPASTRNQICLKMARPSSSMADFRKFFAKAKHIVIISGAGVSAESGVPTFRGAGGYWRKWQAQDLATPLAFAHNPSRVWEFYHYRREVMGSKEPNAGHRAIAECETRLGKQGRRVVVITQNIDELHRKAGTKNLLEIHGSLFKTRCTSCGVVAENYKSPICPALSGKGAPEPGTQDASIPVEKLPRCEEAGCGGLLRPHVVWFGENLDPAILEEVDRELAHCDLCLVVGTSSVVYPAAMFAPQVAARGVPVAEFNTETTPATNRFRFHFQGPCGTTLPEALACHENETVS
E-sel inducer: induces E-selectin expression in human endothelial cells | 260,000 tested, 0.37% active | activation, % at 7.58 µM | HUVEC E-selectin immunofluorescence imaging; normalized: neutral wells 0, TNF-alpha wells 100 | AID 686992 | P16581;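 active means mean E-selectin-positive cell signal at least 10% of the positive control, reached in at least 60% of replicates, without over 20% cell loss; inconclusive means no rule given, readout overlaps actives, possibly toxicity-flagged; inactive means the rest, including those meeting only one limit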
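Assay system: HUVEC, human umbilical vein endothelial cells / Amount: 3,000 HUVEC/well / Controls: TNF-alpha positive control, DMSO neutral control / Compound dosing: single concentration / Medium: EGM-2 over gelatin coat / Evaluation: percent E-selectin-positive cells / Signal: immunofluorescence imaging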
MLL AF4-AF9 inh: MLL-AF4/AF9 protein interaction inhibition; P42568; AlphaScreen, biotin-AF4 peptide binding to FLAG-AF9; inhibition, % at 10 µM; 350,000 tested, 0.47% active;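 active means every replicate reaching a set inhibition limit, whatever the replicate mean, cut at about 25% in these data; inconclusive means mean inhibition reaches that limit but some replicates miss it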;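 further: 0% = plate neutral control median and 100% = total signal loss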
The depositor's hits bear a star; ? = inconclusive; . = not tested or not shown.

SMILES	ERAP1 inh	S100A4 inh HTS	Ecoli rRNA inh	SIRT5 inh	E-sel inducer	MLL AF4-AF9 inh
CCc1ccccc1N(CC)C(=O)C1CCN(c2ncnc3c2nc2n3CCCCC2)CC1	1	5	-9	5	.	6
COCCNCC(=O)C12CC3CC(CC(C3)C1)C2	-1	-3	8	23*	.	-39
CC(=O)Oc1c(Sc2ccccc2[N+](=O)[O-])c(C)nn1C(C)(C)C	-2	-302	1	8	-2	-15
COc1ccc(Cl)cc1NC(=O)COC(=O)CNC(=O)c1ccc([N+](=O)[O-])c(C)c1	.	.	.	.	0	.
C[C@@H]1CCCCO[C@H](CN(C)Cc2ccc(Cl)c(Cl)c2)[C@H](C)CN([C@@H](C)CO)C(=O)c2cc(NS(=O)(=O)c3ccccc3)ccc2O1	-3	6	-1	16*	0	5
Cc1ccc(C(=O)N(Cc2nnc(-c3ccc(Cl)cc3)o2)C2CC2)o1	-1	6	1	1	59*	1
C/C=C/C(=O)N1c2ccc(C)cc2C(C)=CC1(C)C	0	-2	2	0	0	2
CN(C)Cc1cn(CC[C@H]2CC[C@@H](NC(=O)Nc3ccc4c(c3)OCO4)[C@H](CO)O2)nn1	-2	6	2	-2	0	1
Cc1ccc(CNS(=O)(=O)c2ccc3c(c2)C(C)(C)C(=O)N3C)cc1	-1	1	-5	.	0	1
CC(C)NC(=S)N1CCCN(c2ncccc2[N+](=O)[O-])CC1	-3	3	6	17*	0	-1
Cc1nc(S/C(=C\c2ccc(-c3ccc(C(=O)O)c(Cl)c3)o2)C(=O)O)n[nH]1	-8	-6	3	28*	7	-27
O=C(N[C@H]1C=C[C@H](CC(=O)N2CCc3ccccc3C2)O[C@H]1CO)C1CCOCC1	2	0	2	4	0	-4
C[C@@H]1CN([C@H](C)CO)C(=O)c2cc(NC(=O)CCN3CCOCC3)ccc2O[C@@H]1CN(C)Cc1ccncc1	-2	37	1	-7	36*	-2
CCOC(=O)c1c(C)[nH]c(C)c1C(=O)COC(=O)c1cc(OC)c(OC)cc1OC	-1	-1	-5	19*	.	5
Cc1cc(SCC(=O)c2ccccc2)n2ncc(-c3ccccc3)c2n1	1	-11	-51*	-2	7	-5
CC(=O)C1=C(c2ccccc2)OC(N)=C(C#N)C1c1ccccc1C (centres undefined)	-1	0	-33*	-7	0	3
COc1ccccc1N(CN1C(=O)c2ccccc2C1=O)C(=O)c1cccc(C)c1	-3	2	-30*	-1	-3	9
Cn1ccc(/C=N/N=C2/NC(=O)CS2)n1	3	2	-43*	2	0	1
c1ccc(CNCCC(Cc2ccccc2)c2ccco2)cc1 (centres undefined)	-9	-13	.	1	.	6
C[C@H](CO)N1C[C@H](C)[C@H](CN(C)Cc2ccccc2)Oc2cc(/C=C/c3ccccc3)ccc2S1(=O)=O	0	3	1	21*	0	7
C[C@@H]1CN([C@@H](C)CO)C(=O)c2cccc(NC(=O)Nc3ccccc3)c2O[C@H]1CN(C)C(=O)Nc1ccc2c(c1)OCO2	-2	3	0	-8	0	6
C[C@H]1CN([C@@H](C)CO)S(=O)(=O)c2ccc(C#CC3(O)CCCC3)cc2O[C@@H]1CN(C)C(=O)c1cccnc1	-2	-30	0	0	.	-1
COc1ccc(OC)c(-c2csc(NC(=O)COC(=O)C3(C)CC3(Cl)Cl)n2)c1 (centres undefined)	-2	-1	-21*	-3	.	-3
CN1C(=O)c2cc(NS(=O)(=O)c3ccccc3F)ccc2OC[C@H]2O[C@@H](CC(=O)NC3Cc4ccccc4C3)CC[C@@H]21	-1	2	-11	-4	0	-1
COc1ccc(Nc2ccc(Cl)nn2)cc1	-6	-2	6	-1	0	43*
SMILES	ERAP1 inh	S100A4 inh HTS	Ecoli rRNA inh	SIRT5 inh	E-sel inducer	MLL AF4-AF9 inh
C[C@@H]1CN([C@H](C)CO)C(=O)c2cccc(NC(=O)c3nc4ccccc4s3)c2O[C@H]1CN(C)C(=O)Nc1ccc(C(F)(F)F)cc1	0	-25	-7	4	.	3
COc1ccc(S(=O)(=O)Nc2cccc3c2O[C@H](CN(C)Cc2ccncc2)[C@H](C)CN([C@H](C)CO)C3=O)cc1	-1	2	2	1	1	8
COC(=O)[C@]12CCCCC=C1N(CCC1=CCCCC1)C(=O)[C@H](CC(=O)NCCc1ccccc1OC)C2	-2	-15	12	16*	0	1
O=C(O)c1ccc(-n2cccc2/C=C2/SC(=O)N(CC(=O)N3CCCC3)C2=O)cc1	8	0	6	19*	0	-4
O=C(Nc1ccc(S(=O)(=O)N2CCCC2)cc1)c1ccc([N+](=O)[O-])o1	3	-2	0	.	.	.
Cc1ccc(OC(=O)CCC(=O)Oc2ccc(C)cc2C)c(C)c1	-2	1	-6	-9	0	-7
COc1ccc(C(=O)Nc2ccc3ncccc3c2)cc1	1	-1	-4	2	1	1
COc1cc(NC(=O)CSCC(=O)Nc2cccc(C(F)(F)F)c2)c(Cl)cc1Cl	-1	-1	-31*	-5	.	-8
C[C@H]1CC(=O)N[C@H](c2ccccc2)C/C=C\C[C@H](c2ccc3c(c2)OCO3)NC1=O	.	.	-3	.	.	.
O=S(=O)(c1ccc(Cl)cc1)N1CCN(Cc2cccc(OCCO)c2)CC1	1	-2	.	.	.	7
COc1ccccc1CCNC(=O)/C(=C/c1cccnc1)NC(=O)c1ccccc1	-1	-3	-2	-5	52*	-4
CC1=NN(c2ccc(Cl)c(C(=O)O)c2)C(=O)C1	8	-2	.	-2	.	3
CC12CCC(C(=O)N3CCC(Cc4ccccc4)CC3)(C(=O)C1=O)C2(C)C (centres undefined)	3	2	-23*	0	.	14
CCCCC[C@H](C)N1C[C@@H](COCc2ccccc2)Oc2cc(N3CCC[C@H]3CO)ccc2S1(=O)=O	3	2	13	21*	0	-3
CC(C)Oc1cc(O)c2c(=O)c(-c3ccc(O)cc3)coc2c1	7	-6	-8	0	114*	6
CC(C)NC(=O)N(C)C[C@@H]1Oc2ccc(N(C)C)cc2C(=O)N([C@H](C)CO)C[C@@H]1C	2	-7	1	.	0	-1
CNC(=S)NC1CC2CCCC(C1)N2Cc1ccccc1OC (centres undefined)	-5	5	-17*	-10	0	0
CN1C(=O)c2cc(NC(=O)c3ccccc3)ccc2OC[C@@H]2O[C@H](CC(=O)NC3CCCC3)CC[C@@H]21	-1	-5	-10	-3	0	-2
